Laboratory results: ChEMBL document CHEMBL5532717, “Facile Halogenation of Antimicrobial Peptides As Demonstrated by Producing Bromotryptophan-Labeled Nisin Variants with Enhanced Antimicrobial Activity” (2024)
In brackets after ≈: the same amount, converted by molar mass. Activity calls are given as the source filed them. The calls are words filed in the database; no cut-off is given here.

Key:
Lactococcus lactis = assay: Antibacterial activity against Lactococcus lactis MG1363 assessed as reduction in bacterial growth by broth microdilution method; type: functional
In short: (§1)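 Broth microdilution MIC: inoculum adjusted to approximately 5 × 10^5 CFU/mL. Plates incubated overnight at 37 °C, or at 30 °C for L. lactis. MIC taken as the lowest concentration with no visible growth.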

Staphylococcus aureus [1] = assay: Antibacterial activity against methicillin-resistant Staphylococcus aureus LMG15975 assessed as reduction in bacterial growth by broth microdilution method; type: functional
In short: (§2)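 Broth microdilution per standard guidelines; inoculum about 5 × 10^5 CFU/mL. Incubated overnight at 37 °C. MIC taken as lowest concentration with no visible growth.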

Staphylococcus aureus [2] = assay: Antibacterial activity against Staphylococcus aureus LMG10147 assessed as reduction in bacterial growth by broth microdilution method; type: functional; in short: as §1
Enterococcus faecalis = assay: Antibacterial activity against vancomycin-reistant Enterococcus faecalis LMG16216 assessed as reduction in bacterial growth by broth microdilution method; type: functional; in short: as §1
Bacillus cereus [3] = assay: Antibacterial activity against Bacillus cereus CH-85 assessed as reduction in bacterial growth by broth microdilution method; type: functional; in short: as §1
Enterococcus faecium = assay: Antibacterial activity against vancomycin-resistant Enterococcus faecium LMG16003 assessed as reduction in bacterial growth by broth microdilution method; type: functional; in short: as §2
Bacillus cereus [4] = assay: Bactericidal activity against Bacillus cereus CH-85 incubated overnight in presence of lipid II by spot-on-lawn assay; type: functional, organism-based
In short: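 B. cereus CH-85 lawn: 0.1% (v/v) overnight-culture inoculum mixed into 1.5% (w/v) LB agar at 45 °C and poured. 5 μL of peptide spotted and dried. Purified lipid II (2 μL) then spotted at the edge of the inhibition halo. Plate incubated overnight at 37 °C and read for lipid II binding.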

Bacillus cereus [5] = assay: Bactericidal activity against Bacillus cereus CH-85 at 15 microg/ml measured for 3 hrs by time-kill assay; type: functional, organism-based; settings: dose 15.0 µg/ml
In short: (§3)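 B. cereus CH-85 overnight culture diluted 50-fold in LB and grown at 37 °C with aeration to OD600 0.5, then adjusted to 5 × 10^5 cells/mL. Cells exposed to peptide at several concentrations in tubes at 37 °C, 180 rpm; untreated cells as negative control. Aliquots taken at time points, 10-fold serially diluted and plated on LB agar, incubated overnight at 37 °C, CFU/mL counted; triplicate.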

Bacillus cereus [6] = assay: Bactericidal activity against Bacillus cereus CH-85 assessed as bacterial cell killing at 15 microg/ml measured for 3 hrs by time-kill assay; type: functional; settings: dose 15.0 µg/ml; in short: as §3

Structure (SMILES)	MIC (Lactococcus lactis)	MIC (Staphylococcus aureus [1])	MIC (Staphylococcus aureus [2])	MIC (Enterococcus faecalis)	MIC (Bacillus cereus [3])	MIC (Enterococcus faecium)	Activity (Bacillus cereus [4])	Activity (Bacillus cereus [5])	Activity (Bacillus cereus [6])
N[C@@H](Cc1c[nH]c2ccc(O)cc12)C(=O)O [OXITRIPTAN]	0.08 µg/mL (≈ 0.363 µM)	> 12.5 µg/mL	12.5 µg/mL (≈ 56.8 µM)	12.5 µg/mL (≈ 56.8 µM)	6.25 µg/mL (≈ 28.4 µM)	6.25 µg/mL (≈ 28.4 µM)	–	–	–
N[C@@H](Cc1c[nH]c2ccccc12)C(=O)O [TRYPTOPHAN]	0.04 µg/mL (≈ 0.196 µM)	6.25 µg/mL (≈ 30.6 µM)	6.25 µg/mL (≈ 30.6 µM)	12.5 µg/mL (≈ 61.2 µM)	6.25 µg/mL (≈ 30.6 µM)	3.13 µg/mL (≈ 15.3 µM)	–	–	–
N[C@@H](Cc1c[nH]c2ccc(Br)cc12)C(=O)O	0.04 µg/mL (≈ 0.141 µM)	3.13 µg/mL (≈ 11.1 µM)	6.25 µg/mL (≈ 22.1 µM)	12.5 µg/mL (≈ 44.2 µM)	3.13 µg/mL (≈ 11.1 µM)	3.13 µg/mL (≈ 11.1 µM)	inactive	Active	Active
CCCCCCCCCC(=O)N[C@@H](Cc1c[nH]c2ccccc12)C(=O)N[C@H](CC(N)=O)C(=O)N[C@@H](CC(=O)O)C(=O)N[C@@H]1C(=O)NCC(=O)N[C@@H](CCCN)C(=O)N[C@@H](CC(=O)O)C(=O)N[C@H](C)C(=O)N[C@@H](CC(=O)O)C(=O)NCC(=O)N[C@H](CO)C(=O)N[C@@H]([C@H](C)CC(=O)O)C(=O)N[C@@H](CC(=O)c2ccccc2N)C(=O)O[C@@H]1C	–	–	–	–	–	–	Active	–	–
N[C@@H](Cc1c[nH]c2cc(Br)ccc12)C(=O)O	0.08 µg/mL (≈ 0.283 µM)	6.25 µg/mL (≈ 22.1 µM)	12.5 µg/mL (≈ 44.2 µM)	25 µg/mL (≈ 88.3 µM)	6.25 µg/mL (≈ 22.1 µM)	3.13 µg/mL (≈ 11.1 µM)	–	–	–
